System: Fibroblast
Experiment: Multiplex assay against human fibroblast
Assay type: toxicity, cell-based
How it was run: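 Hoechst33342, BioTracker Green Microtubule Cytoskeleton Dye, MitoTracker Red and Annexin V Alexa Fluor 680 were added to live cells at seeding, and imaging on a CQ1 microscope at 37°C and 5% CO2 followed compound addition. Gating by CellPathfinder machine learning separated cells into Hoechst high-intensity objects or normal cells, then normal cells into healthy, pyknosed or fragmented nuclei, then pyknosed cells into mitotic or apoptotic. Per cents of healthy-nucleus cells are reported for the tubulin, mitochondrial-mass and membrane-permeability phenotypes.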

[1] = 12 h, 1 µM, compound concentration 1 uM, replicate 1
[2] = 12 h, 1 µM, compound concentration 1 uM, replicate 2
[3] = 12 h, 10 µM, compound concentration 10 uM, replicate 1
[4] = 12 h, 10 µM, compound concentration 10 uM, replicate 2
[5] = 24 h, 1 µM, compound concentration 1 uM, replicate 1
[6] = 24 h, 1 µM, compound concentration 1 uM, replicate 2
[7] = 24 h, 10 µM, compound concentration 10 uM, replicate 1
[8] = 24 h, 10 µM, compound concentration 10 uM, replicate 2
[9] = 48 h, 1 µM, compound concentration 1 uM, replicate 1
[10] = 48 h, 1 µM, compound concentration 1 uM, replicate 2
[11] = 48 h, 10 µM, compound concentration 10 uM, replicate 1
[12] = 48 h, 10 µM, compound concentration 10 uM, replicate 2

O=c1cc(N2CCOCC2)oc2c(-c3cccc4c3sc3ccccc34)cccc12
Population Apoptotic (%) [1]: 65%
Population Fragmented Nuclei (%) [1]: 23%
Population Healthy Nuclei (%) [1]: 44%
Population Hoechst High Intensity Objects (%) [1]: 13%
Population Membrane Permeable-Phenotype (%) [1]: 32%
Population Mitochondria Different-Phenotype (%) [1]: 5%
Population Mitotic Cells (%) [1]: 34%
Population Normal (%) [1]: 86%
Population Pyknosed Nuclei (%) [1]: 32%
Population Tubulin-Different-Phenotype (%) [1]: 36%
Total Cell Count [1]: 136
Population Apoptotic (%) [2]: 100%
Population Fragmented Nuclei (%) [2]: 15%
Population Healthy Nuclei (%) [2]: 77%
Population Hoechst High Intensity Objects (%) [2]: 10%
Population Membrane Permeable-Phenotype (%) [2]: 2%
Population Mitochondria Different-Phenotype (%) [2]: 6%
Population Mitotic Cells (%) [2]: 0%
Population Normal (%) [2]: 90%
Population Pyknosed Nuclei (%) [2]: 6%
Population Tubulin-Different-Phenotype (%) [2]: 14%
Total Cell Count [2]: 79
Population Apoptotic (%) [3]: 61%
Population Fragmented Nuclei (%) [3]: 35%
Population Healthy Nuclei (%) [3]: 28%
Population Hoechst High Intensity Objects (%) [3]: 13%
Population Membrane Permeable-Phenotype (%) [3]: 30%
Population Mitochondria Different-Phenotype (%) [3]: 28%
Population Mitotic Cells (%) [3]: 38%
Population Normal (%) [3]: 86%
Population Pyknosed Nuclei (%) [3]: 36%
Population Tubulin-Different-Phenotype (%) [3]: 95%
Total Cell Count [3]: 171
Population Apoptotic (%) [4]: 31%
Population Fragmented Nuclei (%) [4]: 19%
Population Healthy Nuclei (%) [4]: 45%
Population Hoechst High Intensity Objects (%) [4]: 16%
Population Membrane Permeable-Phenotype (%) [4]: 23%
Population Mitochondria Different-Phenotype (%) [4]: 90%
Population Mitotic Cells (%) [4]: 68%
Population Normal (%) [4]: 83%
Population Pyknosed Nuclei (%) [4]: 34%
Total Cell Count [4]: 70
Population Apoptotic (%) [5]: 57%
Population Fragmented Nuclei (%) [5]: 19%
Population Healthy Nuclei (%) [5]: 60%
Population Hoechst High Intensity Objects (%) [5]: 9%
Population Membrane Permeable-Phenotype (%) [5]: 31%
Population Mitochondria Different-Phenotype (%) [5]: 2%
Population Mitotic Cells (%) [5]: 42%
Population Normal (%) [5]: 90%
Population Pyknosed Nuclei (%) [5]: 20%
Population Tubulin-Different-Phenotype (%) [5]: 39%
Total Cell Count [5]: 151
Population Apoptotic (%) [6]: 60%
Population Fragmented Nuclei (%) [6]: 11%
Population Healthy Nuclei (%) [6]: 82%
Population Hoechst High Intensity Objects (%) [6]: 6%
Population Membrane Permeable-Phenotype (%) [6]: 9%
Population Mitochondria Different-Phenotype (%) [6]: 9%
Population Mitotic Cells (%) [6]: 40%
Population Normal (%) [6]: 93%
Population Pyknosed Nuclei (%) [6]: 6%
Population Tubulin-Different-Phenotype (%) [6]: 15%
Total Cell Count [6]: 86
Population Apoptotic (%) [7]: 77%
Population Fragmented Nuclei (%) [7]: 28%
Population Healthy Nuclei (%) [7]: 45%
Population Hoechst High Intensity Objects (%) [7]: 14%
Population Membrane Permeable-Phenotype (%) [7]: 19%
Population Mitochondria Different-Phenotype (%) [7]: 40%
Population Mitotic Cells (%) [7]: 22%
Population Normal (%) [7]: 85%
Population Pyknosed Nuclei (%) [7]: 26%
Population Tubulin-Different-Phenotype (%) [7]: 95%
Total Cell Count [7]: 160
Population Apoptotic (%) [8]: 66%
Population Fragmented Nuclei (%) [8]: 14%
Population Healthy Nuclei (%) [8]: 21%
Population Hoechst High Intensity Objects (%) [8]: 6%
Population Membrane Permeable-Phenotype (%) [8]: 50%
Population Mitochondria Different-Phenotype (%) [8]: 70%
Population Mitotic Cells (%) [8]: 33%
Population Normal (%) [8]: 94%
Population Pyknosed Nuclei (%) [8]: 63%
Population Tubulin-Different-Phenotype (%) [8]: 70%
Total Cell Count [8]: 86
Population Apoptotic (%) [9]: 60%
Population Fragmented Nuclei (%) [9]: 33%
Population Healthy Nuclei (%) [9]: 56%
Population Hoechst High Intensity Objects (%) [9]: 11%
Population Membrane Permeable-Phenotype (%) [9]: 21%
Population Mitochondria Different-Phenotype (%) [9]: 7%
Population Mitotic Cells (%) [9]: 40%
Population Normal (%) [9]: 88%
Population Pyknosed Nuclei (%) [9]: 10%
Population Tubulin-Different-Phenotype (%) [9]: 27%
Total Cell Count [9]: 167
Population Apoptotic (%) [10]: 50%
Population Fragmented Nuclei (%) [10]: 18%
Population Healthy Nuclei (%) [10]: 76%
Population Hoechst High Intensity Objects (%) [10]: 6%
Population Membrane Permeable-Phenotype (%) [10]: 17%
Population Mitochondria Different-Phenotype (%) [10]: 2%
Population Mitotic Cells (%) [10]: 50%
Population Normal (%) [10]: 93%
Population Pyknosed Nuclei (%) [10]: 4%
Population Tubulin-Different-Phenotype (%) [10]: 24%
Total Cell Count [10]: 97
Population Apoptotic (%) [11]: 68%
Population Fragmented Nuclei (%) [11]: 51%
Population Healthy Nuclei (%) [11]: 23%
Population Hoechst High Intensity Objects (%) [11]: 12%
Population Membrane Permeable-Phenotype (%) [11]: 17%
Population Mitochondria Different-Phenotype (%) [11]: 37%
Population Mitotic Cells (%) [11]: 31%
Population Normal (%) [11]: 87%
Population Pyknosed Nuclei (%) [11]: 25%
Population Tubulin-Different-Phenotype (%) [11]: 80%
Total Cell Count [11]: 173
Population Apoptotic (%) [12]: 64%
Population Fragmented Nuclei (%) [12]: 27%
Population Healthy Nuclei (%) [12]: 55%
Population Hoechst High Intensity Objects (%) [12]: 10%
Population Membrane Permeable-Phenotype (%) [12]: 6%
Population Mitochondria Different-Phenotype (%) [12]: 48%
Population Mitotic Cells (%) [12]: 35%
Population Normal (%) [12]: 90%
Population Pyknosed Nuclei (%) [12]: 17%
Population Tubulin-Different-Phenotype (%) [12]: 88%
Total Cell Count [12]: 90

From ChEMBL document CHEMBL4689842, “EUbOPEN Chemogenomics Library wave 1” (2021)
